Assay outcomes as filed in PubChem BioAssay.
PP5 inh = PP5 phosphatase inhibitors, primary screen, biochemical, fluorescence. purified PP5c, OMFP substrate fluorescence. inhibition, % at 6.7 µM. 0.18% of 320,000 active. AID 1987, 2009;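 active = inhibition above the campaign's mean inhibition across all tested compounds plus 3 SD, cut at about 9.5% in these data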;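 also: 0% = DMSO only and 100% = 100 µM cantharidin control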
HTR2A ag = mouse Htr2a agonists via beta-arrestin recruitment, primary screen, cell-based, luminescence. CHO-K1 mHTR2A beta-arrestin complementation; percent of 30 µM serotonin response. activation, % at 7.6 µM. 0.66% of 360,000 active;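 active = activation above a run cutoff, the mean activation of all tested compounds plus 3 SD, cut at about 14% in these data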;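 also: 0% = plate median of compound wells and 100% = 30 µM serotonin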
PP1 inh = PP1-alpha phosphatase inhibitors, primary screen, counter-screen for PP5 inhibitor project, biochemical, fluorescence, OMFP substrate, single point | purified PP1alpha | 0.9% of 320,000 active | inhibition, % at 6.7 µM;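 active = inhibition above the mean inhibition of all tested compounds plus 3 SD, computed separately for each screening campaign, cut at about 15% in these data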
Target sequence (P62136 whole entry, looked up): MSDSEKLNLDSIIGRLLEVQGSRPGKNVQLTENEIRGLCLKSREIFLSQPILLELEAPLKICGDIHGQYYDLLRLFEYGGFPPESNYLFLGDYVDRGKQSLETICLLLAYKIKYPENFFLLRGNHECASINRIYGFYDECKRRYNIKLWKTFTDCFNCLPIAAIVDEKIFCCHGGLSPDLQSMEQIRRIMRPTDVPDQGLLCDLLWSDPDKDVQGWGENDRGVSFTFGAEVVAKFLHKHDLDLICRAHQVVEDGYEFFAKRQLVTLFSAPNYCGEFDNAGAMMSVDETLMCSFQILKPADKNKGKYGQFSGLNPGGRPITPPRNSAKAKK
JMJD2C inh = inhibitors of GASC-1 histone demethylase, primary screen, biochemical, fluorescence, DELFIA europium | 0.069% of 330,000 active | inhibition, % at 2.35 µM | GST-JMJD2C(1-420) H3K9me3 demethylation;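 active = more than half of a compound's replicate wells show inhibition beyond 50%, single wells judged on their own value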;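 also: signal counts dimethyl H3K9 product captured on neutravidin plate; 0% = median of DMSO wells and 100% = 0.3 times that DMSO median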
T cell modulator = modulators of CD8 T cell-vesicle binding, primary screen, mouse 2C CD8+ T cells, flow cytometry; 2C CD8+ T cell-vesicle binding; stronger effect = lower value; response (vesicle binding), % at 7 µM; 0.068% of 330,000 active; AID 2052, 2009;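 active = response, share of CD8 T cells binding vesicles, and their 90th percentile fluorescence all below set limits, cut at about 80% in these data, passing the limit was not always enough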;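 also: values below 100% mean blocked vesicle binding to the CD8+ T cells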
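Assay system – 2C mouse CD8+ T cells · Also added – QL9-loaded Drosophila micro-vesicles · Timing – Cell–vesicle co-incubation 1.5 h at 37 °C, staining 20 min on ice · Signal – flow cytometry of vesicle-bound cells · Measure – percent CD8+ FL2 mean versus row control · Controls – Peptide-free naked vesicles (low) and QL9 vesicles with 0.7% DMSO vehicle (high)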
* marks the source's active call; other numbers are inactive results; i = inactive; x = no result given. Most compounds without a hit are left out; they make up all but 1.7% or so of the library.

SMILES	PP5 inh	HTR2A ag	PP1 inh	JMJD2C inh	T cell modulator
Fc1ccccc1N1CCN(CCCNc2ccc3nncn3n2)CC1	-1.8	25.8*	3.9	-1.5	311.1
O=C(Nc1nc(-c2ccccn2)cs1)c1ccc([N+](=O)[O-])o1	2.1	-3.8	10.9	2.9	88.2
Cc1ccc(-c2n[nH]c(=S)n2-c2ccccc2)cc1	2.8	-2.6	-0.4	0.3	80.9*
COc1cc2c(C#Cc3cccnc3)c(-c3ccsc3)oc(=O)c2cc1OC	x	0.1	x	19.9	398.4
CCCOc1ccc(N2C(=O)CC(N(C(=O)c3ccco3)c3ccc(OCCC)cc3)C2=O)cc1 (configuration not stated)	0.9	3.5	-8.3	-1.8	0.0*
Cc1ncsc1CCOC(=O)C12CC3CC(CC(C3)C1)C2	-0.3	16.1*	8.6	107.7	i
N#Cc1ccccc1CN1C(=O)c2ccccc2S1(=O)=O	-2.1	8.6	-6.9	19.0	255.3
CCc1ccccc1NC(=O)CCC(=O)OCC(=O)c1ccc(-c2ccccc2)cc1	-1.2	-0.3	17.0*	7.1	0.0
CCCCCCCCCCCCN1[C@@H](CC(=O)O)c2cc(F)ccc2S1(=O)=O	3.5	5.2	15.8*	-8.2	424.8
C=C(C)C(=O)Nc1ccc2c(c1)OCCOCCOCCO2	-1.7	8.6	17.4*	1.6	380.4
Nc1c(Cl)cc(-c2csc(N3CCCC3c3nc4cc(Cl)c(N5CCCCC5)cc4n3CCCO)n2)cc1Cl (configuration not stated)	3.7	-4.1	17.2*	3.8	x
COC(=O)/C(=C(/F)Sc1cc(C)c(O)c(C)c1)C(F)(F)F	1.4	16.0*	-0.9	10.0	x
Cc1cccnc1NC(=O)c1ccc(S(=O)(=O)N2CCC(C)CC2)cc1	-0.3	12.0	16.2*	3.6	381.9
O=C(N/N=C/c1cc(Br)ccc1O)c1ccncc1	3.2	-17.0	-1.5	-0.1	194.4
CCCC(C(=O)NC(C)(C)C)N(CCN1CCOCC1)C(=O)CNS(=O)(=O)c1ccccc1 (configuration not stated)	0.3	1.5	-2.5	-5.3	273.6
O=[N+]([O-])c1c(NCc2ccccc2)cc(N2CCc3ccccc3C2)c2nonc12	-2.0	5.4	-0.1	6.5	329.0
CCCNC(=O)C(Cc1ccc(I)cc1)NC(=O)c1ccc(C#N)cc1 (configuration not stated)	-1.9	-1.0	-4.7	-4.4	638.6
CCCCNC(=O)c1cnc2n(c1=O)CCS2	-1.0	-1.9	-2.5	-3.4	25.8*
COc1ccc(OC)c(Nc2nc(-c3cccs3)cs2)c1	3.5	-3.6	-1.5	50.9*	283.6
CC1CCc2c(sc3nc(CN4CCN(S(=O)(=O)c5ccccc5[N+](=O)[O-])CC4)[nH]c(=O)c23)C1 (configuration not stated)	5.8	2.2	15.9*	0.4	614.6
CC1(C)CC(O)CC(C)(C)N1CC(O)COCc1ccccc1 (configuration not stated)	-2.5	-5.7	-1.5	-18.7	i
CC1CCN(C(=O)COC(=O)CCCN2C(=O)c3cccc4cccc(c34)C2=O)CC1	x	-8.4	x	7.6	0.0*
CCCn1nc([N+](=O)[O-])c(C(C#N)c2nc3ccccc3o2)c(Cl)c1=O (configuration not stated)	3.6	-1.3	9.2	-4.9	222.4
CC(C)(C)NNC(=S)Nc1cccc(C(F)(F)F)c1	3.4	1.0	-1.3	54.2*	415.2
CC(=O)Nc1ccc(C(=O)NNC(=O)c2cccc(C)c2)cc1	1.1	0.3	-1.2	176.6	655.0
SMILES	PP5 inh	HTR2A ag	PP1 inh	JMJD2C inh	T cell modulator
CC1CCCN(C(=O)COC(=O)Cn2cnc3ccccc32)C1 (configuration not stated)	x	-1.3	x	-0.7	447.3
COc1ccc(S(=O)(=O)N(C)CC(=O)N2CCOCC2)cc1	1.5	-0.5	2.5	-0.3	322.0
Cc1cc(NC(=S)N(Cc2ccc(Br)cc2)Cc2ccc(C(=O)O)cc2)ccc1Cl	4.8	-3.0	15.9*	-5.2	206.3
COc1cc(/C=N/Nc2nc(Nc3ccccc3)nc(N3CCCCC3)n2)ccc1OCC(=O)O	-1.1	-4.5	9.9	2.5	329.8
C[C@H]1CN([C@@H](C)CO)C(=O)c2cccc(NC(=O)Nc3ccc(C(F)(F)F)cc3)c2O[C@@H]1CN(C)C(=O)Nc1ccc(F)cc1	x	-9.9	x	-3.8	333.0
CC(C)N1CC(C(=O)Nc2cc(Cl)cc(Cl)c2)CC1=O (configuration not stated)	-3.0	-3.0	6.5	9.5	562.8
COc1nc(Nc2ccc(C(C)C)cc2)nc(OC)n1	-0.5	-3.7	-1.6	6.1	0.0*
O=C(CCCN1C(=O)/C(=C\c2cccs2)SC1=S)NNC(=O)c1cccnc1	0.6	-7.2	-1.2	3.6	659.5
O/N=C/c1cccc[n+]1CCCCCC[n+]1ccccc1/C=N/O	x	2.1	x	-8.5	148.8
Cc1cc(N/N=C/c2ccccc2Cl)nc(NCc2ccccc2)n1	6.2	-7.3	17.0*	-5.3	149.3
C#CCn1c(=NC(=O)c2ccc(S(=O)(=O)N3CCCc4ccccc43)cc2)sc2cc(S(N)(=O)=O)ccc21	0.3	-2.7	15.6*	x	261.9
Cc1cccc(N2CCN(C(=O)c3ccc4c(c3)NC(=O)C(CSCc3ccc(F)cc3)N4)CC2C)c1 (configuration not stated)	0.1	x	19.2*	7.6	273.4
N#CC1(NC(=O)COC(=O)c2cc(O)c3ccccc3c2O)CCCCC1	1.4	4.1	-2.2	1.6	248.7
C=CCC1(CC=C)CCCN1C(=O)C1CCC(=O)N(CCc2ccccc2)C1 (configuration not stated)	0.5	2.6	2.9	-12.8	65.7*
COC(=O)c1ccc(COc2ccc(-c3nnn(CC(N)=O)n3)cc2)cc1	0.2	-2.9	-1.6	-5.4	0.0*
Clc1cccc(-c2nnc(SC/C=C/c3ccccc3)n2Cc2ccco2)c1	2.3	-4.0	16.0*	-2.1	354.4
COCCCNC(=O)Cc1c(C)c2c(cc(C)c3c(C(C)(C)C)coc32)oc1=O	0.8	11.9	-1.8	-17.9	221.1
O=C1CC(=C2c3ccccc3-c3ccccc32)C(=O)N1CCN1CCN(c2ccccc2)CC1	3.7	-5.0	17.2*	-16.7	218.4
NC(=O)COC(=O)CCSc1ccc(Cl)cc1	-1.4	1.9	-12.2	3.3	598.6
COc1ccc(-c2cc(CNS(=O)(=O)c3ccc(NC(C)=O)cc3)on2)cc1	1.5	-4.7	1.3	-4.9	0.0*
Nc1ncnc2c1ncn2[C@@H]1O[C@H](C(=O)NS(=O)(=O)c2cccs2)[C@@H](O)[C@H]1O	x	4.6	x	x	x
